# From PubChem
# This excerpt belongs to a sample that is enriched for hits.
# HSF1 activator: HSF-1 activators, primary screen, NIH3T3-HGL cells, MG132 stress, luminescence, single point | NIH3T3-HGL HSF-1 luciferase reporter, 8 h; 100% = twice DMSO control signal | activation, % at 9 µM | 300,000 tested, 1.7% active | AID 504408, 2011;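 active means mean replicate activation of at least 50% with a set share of replicates each reaching 50%; inconclusive means only one of those two conditions met; inactive means mean below 50% and too few replicates reaching it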;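 further: 0% = median of the neutral control wells and 100% = twice that signal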
# Hsp70 act: Hsp70 transcriptional activators, primary screen, cell-based, HeLa, Hsp70 promoter luciferase, luminescence, 10 µM; HeLa Hsp70 promoter luciferase reporter; scaled: vehicle 0, proteasome-inhibitor control 100%; activation, % at 10 µM; 200,000 tested, 0.04% active; AID 1203, 2008;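 active means activation above the mean across all tested compounds plus 3 SD, cutoff set per campaign, cut at about 5.5% in these data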;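 further: 100% = MG132 at 30 µM as the positive control and 0% = DMSO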
# T cruzi inh: inhibitors of intracellular T. cruzi growth, primary screen, luminescence, NIH3T3 host cells | 300,000 tested, 1.4% active | T. cruzi beta-gal in NIH3T3, 90 h | AID 1885, 2009 | inhibition, % (test concentration not listed);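 active means mean inhibition across valid replicates above about 55%, limit read from the data; inconclusive means mean below that limit but half or more replicates reach it; inactive means mean below it, under half of replicates reach it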;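 further: signal also drops with host cell toxicity which is not excluded here; 0% = plate median of DMSO wells and 100% = zero luminescence signal; higher percent means less beta-gal luminescence so fewer parasites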
#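 Test system: β-gal T. cruzi (Tulahuen C4) inside NIH/3T3 cells / Quantity: 5,000 cells/well / Measured by: luminescence from GalScreen with 0.05% NP40, read after 60 min / Medium: DMEM plus 2% FBS / Measure: parasite load inhibition, % / Reagent: Tulahuen C4 trypomastigotes, 5000/well / Schedule: co-culture of at least 90 h after 3 h attachment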
# HSF1 inh: HSF1 inhibitors in luciferase reporter cells, primary screen, cell-based, NIH3T3, luminescence; NIH3T3-HGL HSE-luciferase, MG132-induced, luminescence 8 h; hits give low values; activity change, negative = inhibition, % at 7.5 µM (by protocol); 300,000 tested, 0.77% active; AID 2098, 2009;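 active means more than half of replicate wells show activity change below -50%, luminescence cut by over half; inconclusive means some wells, but at most half, below -50%; inactive means no replicate well below -50%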;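 further: luciferase reports HSF-1 transcriptional activity via heat shock element; 0% = median of DMSO wells and -100% = zero luminescence signal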
# L major viab: Leishmania major promastigote growth inhibition, primary screen. Leishmania major promastigotes, resazurin fluorescence viability. AID 1063, 2008. inhibition, % at 10 µM. 200,000 tested, 9% active; in the data active means inhibition above about 50%;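 further: promastigotes grown with compound for 44 hours at 28 °C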
# Numbers without * were called inactive; ? = inconclusive; . = not tested or not shown.
SMILES,HSF1 activator,Hsp70 act,T cruzi inh,HSF1 inh,L major viab
Cc1ccnc(NS(=O)(=O)c2ccc(NC(=O)c3ccc(Cl)cc3[N+](=O)[O-])cc2)n1,-7,.,10,-3,.
C/C(=N\OCC(=O)Nc1ccc(F)c(F)c1F)c1cc2ccccc2o1,43,0,-16,21,-6
COc1ccc(-c2csc3ncnc(N4CCN(S(=O)(=O)c5cccc(Br)c5)CC4)c23)cc1,25,.,62*,12,.
CN(Cc1cccc(F)c1)C(=O)CNS(=O)(=O)c1ccc2ccccc2c1,63*,.,8,29,.
CCCc1cc(-n2ccnc2C)n2c(nc3ccccc32)c1C#N,17,.,16,7,.
O=C(Nc1ccc(N2CCCC2)c(Cl)c1)c1ccc2c(c1)OCCO2,36,0,59*,12,3
COc1ccc(C(=O)NCCS(=O)(=O)N2CCOCC2)cc1,-14,.,-4,-3,.
COc1ccc(NC(=O)CN2CCN(c3c(C)cc(C)cc3C)CC2)cc1,7,.,2,3,.
CCc1ccc(CN(C)C(=O)CCc2nc3ccccc3n(-c3ccc(OC)cc3)c2=O)cc1,70*,0,38,41,49
Nc1c(-c2ccc(Cl)cc2)cnn1-c1ccccc1,21,.,8,8,.
O/N=C(/CCc1ccccc1)c1ccc2c(c1)OCCO2,55*,0,-7,22,15
O=C(NCCc1ccc(Cl)cc1Cl)c1cccnc1,-11,.,11,0,.
COc1ccc(C(=O)OC(COc2ccccc2)Cn2ccnc2)cc1 (stereo not given),14,0,47,10,100*
O=C(N/N=C/c1c(O)ccc2ccccc12)c1[nH]ncc1Br,32,0,25,15,100*
O=C(Nc1ccc(Cl)c(Cl)c1)Nc1ccc(N2CCCC2)c(S(=O)(=O)Nc2ccccc2Cl)c1,5,0,37,10,99*
Oc1ccccc1N=Cc1ccc[nH]1,-12,0,-41,1,100*
COc1ccccc1CNC(=O)c1ccc2c(=O)n3c(nc2c1)CCCCC3,-6,.,-1,-3,.
CCOC(=O)c1c(NC(=O)CSc2nnc(CNc3ccc(F)cc3)o2)sc(C)c1C,25,0,0,12,11
CCOc1ccc(NC(=S)N2CCCN(Cc3cc(C)ccc3C)C2)cc1,-17,0,?,-1,39
Cc1cc(NC(=S)N(CCN2CCCCC2)Cc2ccco2)ccc1Cl,3,0,-7,0,33
O=C(NCc1cccc(Cl)c1)c1cccnc1,-4,0,4,-9,-1
O=C(O)c1ccc(N/N=C/c2ccc(C(F)(F)F)cc2)cc1,-68,0,3,-66*,-20
O=C(NCc1ccco1)C1CCCCC1,24,0,-15,5,-6
O=C1c2ccccc2C(=O)N1/N=C/c1ccc(O)c(O)c1,-3,0,-12,-6,-5
Cc1[nH]c2ccc(-c3nnc(SCC(=O)N4CCCc5ccccc54)o3)cc2c1C,1,0,79*,3,4
SMILES,HSF1 activator,Hsp70 act,T cruzi inh,HSF1 inh,L major viab
COc1ccc(S(=O)(=O)c2nnn(-c3cccc(Cl)c3)c2N)cc1,-20,0,-5,-1,-1
CCN(c1ccccc1)S(=O)(=O)c1ccc(C(=O)Nc2nnc(C3CC3)o2)cc1,15,0,72*,-8,94*
CCOc1ccc(NC(=S)NCCCn2ccnc2)cc1,-28,0,9,-29,83*
O=C(Nc1ccccc1)c1ccccc1OCc1cccc([N+](=O)[O-])c1,.,0,20,.,55*
Cc1c(NC(=O)C(C)OC(=O)c2c3c(nc4ccccc24)CCC3)c(=O)n(-c2ccccc2)n1C (stereo not given),6,0,21,-9,-4
COc1cc(CN2CCC(CO)(CCOc3ccccc3)CC2)cc(OC)c1,12,.,-15,8,.
O=C(COc1cccc(C(F)(F)F)c1)NCC(c1ccco1)N1CCCCC1 (stereo not given),9,.,10,-2,.
COC(=O)C1=CN(Cc2ccccc2)C=C(C(=O)OC)C1c1cc(F)ccc1F,14,.,20,22,.
COc1ccc(NS(=O)(=O)c2cccc(NC(=O)CCC(=O)c3cccs3)c2)cc1,3,0,2,-8,-2
CC1CCN(CCCNC(=O)c2cc3c(=O)n(C)c4ccccc4c3n2C)CC1,6,0,18,7,63*
O=c1c2ccccc2sc2ccc(C#CC3(O)CCCCC3)cc12,-94,.,11,-92*,.
CCC(=O)N1CCc2cc(S(=O)(=O)NC(CC(C)C)C(=O)N3CCc4ccccc43)ccc21 (stereo not given),.,0,.,.,100*
Cc1ccc(OCC(O)Cn2c(=N)n(CCN3CCOCC3)c3ccccc32)cc1 (stereo not given),3,0,1,-2,5
Cc1noc(/C=C/N(C)C)c1S(=O)(=O)N1CCCC(C(=O)NC2CCCCC2)C1 (stereo not given),-15,0,62*,-4,-3
CC(=O)N1c2ccccc2C2(O)N=C(C)SC12 (stereo not given),4,0,5,-1,13
O=[N+]([O-])c1ccc(N/N=C/c2cn(-c3ccccc3)nc2-c2ccccc2)cc1,64*,0,52,29,7
Cc1ccc(C(=O)c2cnc3ccccc3c2-c2ccccc2)cc1,-14,0,33,-10,57*
FC(F)(F)C(Oc1nc(NC2CCCCC2)nc(N2CCOCC2)n1)C(F)(F)F,5,0,28,-1,81*
Cc1nn(C)cc1C(=O)/C=C/c1ccc([N+](=O)[O-])cc1,61*,0,-10,22,34
CN1CCN(CCCN2c3ccccc3Sc3ccc(Cl)cc32)CC1,-12,0,31,-1,100*
Cc1ccc(S(=O)(=O)CCC(=O)Nc2ccccc2Br)cc1,9,.,4,-4,.
COc1ccc(Cn2c(SCc3cc(C)ccc3C)nc3cc(OC)c(OC)cc3c2=N)cc1,9,0,59*,11,101*
C=CCNCCOc1ccc(C)cc1[N+](=O)[O-],15,0,-11,-11,-6
CSS(=O)(=O)c1cccc2cccnc12,78*,.,16,54,.
CCOC(=O)C1CCN(C(=O)COc2cc(C)c(Br)cc2C)CC1,-71,0,-4,-63*,-2
O=C1CCCN1Cc1ccccc1,-1,.,0,-3,.
CCOC(=O)CSc1nnc(CNC(=O)c2ccc([N+](=O)[O-])cc2)n1C,28,0,-4,0,1
